Assay results from ChEMBL document CHEMBL4387724, “2-Pyridineformamide N(4)-ring incorporated thiosemicarbazones inhibit MCF-7 cells by inhibiting JNK pathway” (Bioorg Med Chem Lett, 2019).

Assays:
[1] = system: MCF7; experiment: Cytotoxicity against human MCF7 cells assessed as reduction in cell growth incubated for 72 hrs by MTT assay; type: functional, cell-based; conditions: MCF7, 72 h
Method in brief: (§1)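 Cells grown in DMEM with 10% FBS and penicillin-streptomycin at 37 °C, 5% CO2, seeded at 3000 cells/well and attached overnight. Screening series given at 1, 3, 10, 100 μM; follow-up agent at 100 nM–3 μM; both 72 h, with 0.1% DMSO vehicle. MTT (5 mg/mL stock) added for 3 h at 37 °C, formazan dissolved in DMSO, absorbance read at 570 nm. Viability expressed as % of DMSO-treated wells from replicates.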

[2] = system: A-431; experiment: Cytotoxicity against human A431 cells assessed as reduction in cell growth incubated for 72 hrs by MTT assay; type: functional, cell-based; conditions: A-431, 72 h; method in brief: as §1
[3] = system: A-375; experiment: Cytotoxicity against human A375 cells assessed as reduction in cell growth incubated for 72 hrs by MTT assay; type: functional, cell-based; conditions: A-375, 72 h; method in brief: as §1
[4] = system: HeLa; experiment: Cytotoxicity against human HeLa cells assessed as reduction in cell growth incubated for 72 hrs by MTT assay; type: functional, cell-based; method in brief: as §1
[5] = system: A-375; experiment: Cytotoxicity against human A375 cells assessed as reduction in cell growth at 1 uM incubated for 72 hrs by MTT assay relative to control; type: functional; conditions: A-375, 72 h, read-out: GI; method in brief: as §1
[6] = system: A-375; experiment: Cytotoxicity against human A375 cells assessed as reduction in cell growth at 3 uM incubated for 72 hrs by MTT assay relative to control; type: functional; conditions: A-375, 72 h, read-out: GI; method in brief: as §1
[7] = system: A-375; experiment: Cytotoxicity against human A375 cells assessed as reduction in cell growth at 10 uM incubated for 72 hrs by MTT assay relative to control; type: functional; conditions: A-375, 72 h, read-out: GI; method in brief: as §1
[8] = system: A-375; experiment: Cytotoxicity against human A375 cells assessed as reduction in cell growth at 30 uM incubated for 72 hrs by MTT assay relative to control; type: functional; conditions: A-375, 72 h, read-out: GI
[9] = system: A-375; experiment: Cytotoxicity against human A375 cells assessed as reduction in cell growth at 100 uM incubated for 72 hrs by MTT assay relative to control; type: functional; conditions: A-375, 72 h, read-out: GI; method in brief: as §1
[10] = system: A-431; experiment: Cytotoxicity against human A431 cells assessed as reduction in cell growth at 1 uM incubated for 72 hrs by MTT assay relative to control; type: functional; conditions: A-431, 72 h, read-out: GI; method in brief: as §1
[11] = system: A-431; experiment: Cytotoxicity against human A431 cells assessed as reduction in cell growth at 3 uM incubated for 72 hrs by MTT assay relative to control; type: functional; conditions: A-431, 72 h, read-out: GI; method in brief: as §1
[12] = system: A-431; experiment: Cytotoxicity against human A431 cells assessed as reduction in cell growth at 10 uM incubated for 72 hrs by MTT assay relative to control; type: functional; conditions: A-431, 72 h, read-out: GI; method in brief: as §1
[13] = system: A-431; experiment: Cytotoxicity against human A431 cells assessed as reduction in cell growth at 30 uM incubated for 72 hrs by MTT assay relative to control; type: functional; conditions: A-431, 72 h, read-out: GI
[14] = system: A-431; experiment: Cytotoxicity against human A431 cells assessed as reduction in cell growth at 100 uM incubated for 72 hrs by MTT assay relative to control; type: functional; conditions: A-431, 72 h, read-out: GI; method in brief: as §1
[15] = system: HeLa; experiment: Cytotoxicity against human HeLa cells assessed as reduction in cell growth at 1 uM incubated for 72 hrs by MTT assay relative to control; type: functional; conditions: read-out: GI; method in brief: as §1
[16] = system: HeLa; experiment: Cytotoxicity against human HeLa cells assessed as reduction in cell growth at 3 uM incubated for 72 hrs by MTT assay relative to control; type: functional; conditions: read-out: GI; method in brief: as §1
[17] = system: HeLa; experiment: Cytotoxicity against human HeLa cells assessed as reduction in cell growth at 10 uM incubated for 72 hrs by MTT assay relative to control; type: functional; conditions: read-out: GI; method in brief: as §1
[18] = system: HeLa; experiment: Cytotoxicity against human HeLa cells assessed as reduction in cell growth at 30 uM incubated for 72 hrs by MTT assay relative to control; type: functional; conditions: read-out: GI
[19] = system: HeLa; experiment: Cytotoxicity against human HeLa cells assessed as reduction in cell growth at 100 uM incubated for 72 hrs by MTT assay relative to control; type: functional; conditions: read-out: GI; method in brief: as §1
[20] = system: MCF7; experiment: Cytotoxicity against human MCF7 cells assessed as reduction in cell growth at 1 uM incubated for 72 hrs by MTT assay relative to control; type: functional; conditions: MCF7, 72 h, read-out: GI; method in brief: as §1
[21] = system: MCF7; experiment: Cytotoxicity against human MCF7 cells assessed as reduction in cell growth at 3 uM incubated for 72 hrs by MTT assay relative to control; type: functional; conditions: MCF7, 72 h, read-out: GI; method in brief: as §1
[22] = system: MCF7; experiment: Cytotoxicity against human MCF7 cells assessed as reduction in cell growth at 10 uM incubated for 72 hrs by MTT assay relative to control; type: functional; conditions: MCF7, 72 h, read-out: GI; method in brief: as §1
[23] = system: MCF7; experiment: Cytotoxicity against human MCF7 cells assessed as reduction in cell growth at 30 uM incubated for 72 hrs by MTT assay relative to control; type: functional; conditions: MCF7, 72 h, read-out: GI
[24] = system: MCF7; experiment: Cytotoxicity against human MCF7 cells assessed as reduction in cell growth at 100 uM incubated for 72 hrs by MTT assay relative to control; type: functional; conditions: MCF7, 72 h, read-out: GI; method in brief: as §1

Compound	IC50 [1] [µM]	IC50 [2] [µM]	IC50 [3] [µM]	IC50 [4] [µM]	inhibition of growth at 1 µM [5] [%]	inhibition of growth at 3 µM [6] [%]	inhibition of growth at 10 µM [7] [%]	inhibition of growth at 30 µM [8] [%]	inhibition of growth at 100 µM [9] [%]	inhibition of growth at 1 µM [10] [%]	inhibition of growth at 3 µM [11] [%]	inhibition of growth at 10 µM [12] [%]	inhibition of growth at 30 µM [13] [%]	inhibition of growth at 100 µM [14] [%]	inhibition of growth at 1 µM [15] [%]	inhibition of growth at 3 µM [16] [%]	inhibition of growth at 10 µM [17] [%]	inhibition of growth at 30 µM [18] [%]	inhibition of growth at 100 µM [19] [%]	inhibition of growth at 1 µM [20] [%]	other results
Cc1cccc(/C(N)=N/NC(=S)N2CCCCC2)n1	74	12.4	1	2	49.9	63.2	76.4	80.9	85.7	35	36.6	47.8	65.2	77.5	27	68.9	83.5	83.5	85.4	19.5	inhibition of growth at 3 µM [21]: 27.1%; inhibition of growth at 10 µM [22]: 39%; inhibition of growth at 30 µM [23]: 43%; inhibition of growth at 100 µM [24]: 54%
N/C(=N\NC(=S)N1CCCCC1)c1ccccn1	8.5	6.9	0.68	3.8	72.5	86.5	85.8	87	88.5	24.4	27	68.1	79.7	85.6	15.5	49.2	55.7	76.9	86	15.4	inhibition of growth at 3 µM [21]: 38.6%; inhibition of growth at 10 µM [22]: 53.1%; inhibition of growth at 30 µM [23]: 69.3%; inhibition of growth at 100 µM [24]: 77.7%
N/C(=N\NC(=S)N1CCN(c2ccccn2)CC1)c1ccc(F)cn1	22	13.4	1.4	2	49.3	53.1	56.8	73.2	76.2	31.1	43	47.4	62.3	77.1	22.5	77.3	80	87	83	13.4	inhibition of growth at 3 µM [21]: 27.1%; inhibition of growth at 10 µM [22]: 35.8%; inhibition of growth at 30 µM [23]: 58.6%; inhibition of growth at 100 µM [24]: 74.3%
Cc1cccc(/C(N)=N/NC(=S)N2CCCC2)n1	61.8	4	2.9	2.7	13.6	51.3	55.9	60.8	66.3	21	47.2	67.6	72.2	86.8	8.7	56.8	79.2	74.5	80.1	17.4	inhibition of growth at 3 µM [21]: 26.6%; inhibition of growth at 10 µM [22]: 38.2%; inhibition of growth at 30 µM [23]: 40.1%; inhibition of growth at 100 µM [24]: 61.8%
N/C(=N\NC(=S)N1CCSCC1)c1ccccn1	8.8	6.7	0.76	7.8	34	80	83.9	86	87.8	31.7	37.2	61.4	81.3	80.8	25.1	39.7	54.5	80.6	88.7	16.3	inhibition of growth at 3 µM [21]: 29%; inhibition of growth at 10 µM [22]: 54.3%; inhibition of growth at 30 µM [23]: 72.6%; inhibition of growth at 100 µM [24]: 72.4%
Cc1cccc(/C(N)=N/NC(=S)N2CCCCCC2)n1	54.7	14.7	1.8	1	39.6	64.5	79.9	70.3	80.9	42.8	44.1	45.8	63.5	76.7	49.5	63.6	71.7	81.2	82.7	6.3	inhibition of growth at 3 µM [21]: 15.7%; inhibition of growth at 10 µM [22]: 21.5%; inhibition of growth at 30 µM [23]: 38.8%; inhibition of growth at 100 µM [24]: 70.2%
N/C(=N\NC(=S)N1CCCCCC1)c1ccccn1	2.6	3	0.74	6	67	78.6	86.5	90	89	18.8	50.3	67	72.3	77.5	21.3	36.6	67.4	82.9	88.7	25.3	inhibition of growth at 3 µM [21]: 56%; inhibition of growth at 10 µM [22]: 62.2%; inhibition of growth at 30 µM [23]: 76.5%; inhibition of growth at 100 µM [24]: 84%
N/C(=N\NC(=S)N1CCOCC1)c1ccc(F)cn1	22.1	4	1.5	1.7	44.5	66.4	70.3	85.9	86.2	31.8	47	66.9	82.3	85.6	21.4	59.7	81.9	84.5	81.2	12.4	inhibition of growth at 3 µM [21]: 33.9%; inhibition of growth at 10 µM [22]: 39.5%; inhibition of growth at 30 µM [23]: 56.7%; inhibition of growth at 100 µM [24]: 61.5%
N/C(=N\NC(=S)N1CCCC1)c1ccccn1	3.6	1.7	0.6	6.2	65.7	80	83.9	86	87.8	39.8	70.9	77.2	85.2	83.8	24.7	38.5	63.5	84.5	89.1	45.9	inhibition of growth at 3 µM [21]: 49.8%; inhibition of growth at 10 µM [22]: 51.7%; inhibition of growth at 30 µM [23]: 54.6%; inhibition of growth at 100 µM [24]: 74.9%
